Measurements from different studies.
pEC50, pIC50, pKi: −log10 of the molar value.
OPRK1: Kappa-type opioid receptor (OPRK1, Homo sapiens, UniProt P41145)
PFF0160c: Dihydroorotate dehydrogenase (quinone), mitochondrial (PFF0160c, Plasmodium falciparum, UniProt Q08210)
CNR1: Cannabinoid receptor 1 (CNR1, Homo sapiens, UniProt P21554)

SMILES | target | observed | action | technique | setting | endpoint | result
CC(=O)S(=O)(=O)c1ccc(C(=O)N[C@H]2CC[C@@]3(O)[C@H]4Cc5ccc(O)c6c5[C@@]3(CCN4CC3CC3)[C@H]2O6)s1 | OPRK1 | ligand displacement | – | radioligand | cell membranes | pKi | 8.79
CNC(=O)c1ccc(-c2cnn3ccc(C(=O)N(C)c4ccc(Cl)c(C(=O)OC)c4)cc23)cc1 | Serine/threonine-protein kinase WNK1 (WNK1, Homo sapiens, UniProt Q9H4A3) | enzyme activity | inhibitor | – | – | pIC50 | < 4.52
N#Cc1ccc(C(=O)N[C@H]2CC[C@@]3(O)[C@H]4Cc5ccc(O)c6c5[C@@]3(CCN4CC3CC3)[C@H]2O6)s1 | OPRK1 | ligand displacement | – | radioligand | cell membranes | pKi | 8.44
Cn1nc2c(=O)n(C3CC3)cc(C3CC3)c2c1Cc1ccc(C(F)(F)F)nc1 | PFF0160c | enzyme activity | inhibitor | – | – | pIC50 | 7.40
COC(=O)[C@@H](NC(=O)c1nn(Cc2ccc(F)cc2)c2ccccc12)C(C)C | CNR1 | β-arrestin recruitment | agonist | – | – | pEC50 | 7.70
Cn1nc2c(=O)n(C3CC3)cnc2c1[C@@](O)(c1cnc(C(F)(F)F)c(Cl)c1)C(F)(F)F | PFF0160c | enzyme activity | inhibitor | – | – | pIC50 | 5.30
CCCCCCn1c(O)c(N=NC(=O)c2ccccc2)c2ccccc21 | CNR1 | ligand displacement | – | radioligand | cell membranes | pKi | 5.94
Cc1nn(C2CC2)c(=O)c2nn(C)c(Cc3ccc(C(F)(F)F)c(C#N)c3)c12 | PFF0160c | enzyme activity | inhibitor | – | – | pIC50 | 6.70
O=C(N[C@H]1CC[C@@]2(O)[C@H]3Cc4ccc(O)c5c4[C@@]2(CCN3CC2CC2)[C@H]1O5)c1ccc(C(F)(F)F)s1 | OPRK1 | ligand displacement | – | radioligand | cell membranes | pKi | 8.61
CCCCCc1cc(O)c2c(c1)OC(C)(CCC=C(C)C)C=C2 (stereo not drawn) | CNR1 | ligand displacement | – | radioligand | – | pKi | 5.17
COc1ccc(C(=O)N[C@H]2CC[C@@]3(O)[C@H]4Cc5ccc(O)c6c5[C@@]3(CCN4CC3CC3)[C@H]2O6)s1 | OPRK1 | ligand displacement | – | radioligand | cell membranes | pKi | 8.77
C=CCCCn1c(O)c(N=NC(=O)c2ccccc2)c2ccccc21 | CNR1 | β-arrestin recruitment | agonist | – | – | pEC50 | 5.98
CCn1cc(C2CC2)c2c(Cc3ccc(C(F)(F)F)c(F)c3)n(C)nc2c1=O | PFF0160c | enzyme activity | inhibitor | – | – | pIC50 | 7.90
CCCCCn1c(O)c(N=NC(=O)c2ccccc2)c2ccccc21 | CNR1 | ligand displacement | – | radioligand | cell membranes | pKi | 5.81
CC(=O)Nc1ccc(C(=O)N[C@H]2CC[C@@]3(O)[C@H]4Cc5ccc(O)c6c5[C@@]3(CCN4CC3CC3)[C@H]2O6)s1 | OPRK1 | ligand displacement | – | radioligand | cell membranes | pKi | 8.30
